Source: ChEMBL document CHEMBL5260793, “Novel pyrazolo[3,4-d]pyrimidine with 4-(1H-benzimidazol-2-yl)-phenylamine as broad spectrum anticancer agents: Synthesis, cell based assay, topoisomerase inhibition, DNA intercalation and bovine serum albumin studies” (Eur J Med Chem, 2017)
Activity calls are given as the source filed them. No cut-off for these calls is given here.

Tests used:
[1] = tested on: Panel leukemia (Carcinoma cell lines); assay: Anticancer activity against human Panel leukemia (Carcinoma cell lines) assessed as cell growth inhibition incubated for 48 hrs by Sulphorhodamine B assay; assay type: functional
Summary of the method: (§1)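 NCI-60 five-dose screen. Cells in RPMI 1640 with 5% FBS and 2 mM L-glutamine were plated at 5,000–40,000 cells/well and held 24 h before dosing. Compounds came from DMSO stocks and were given at five concentrations (10-fold or ½-log dilutions) for 48 h at 37 °C. Adherent cells were TCA-fixed and stained with SRB; A515 was read. GI50 was set from growth = 50% and TGI from Ti = Tz, using Tz/C/Ti.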

[2] = tested on: Panel melanoma (Carcinoma cell lines); assay: Anticancer activity against human Panel melanoma (Carcinoma cell lines) assessed as cell growth inhibition incubated for 48 hrs by Sulphorhodamine B assay; assay type: functional; summary of the method: as §1
[3] = tested on: Panel ovarian (Carcinoma cell lines); assay: Anticancer activity against human Panel ovarian (Carcinoma cell lines) assessed as cell growth inhibition incubated for 48 hrs by Sulphorhodamine B assay; assay type: functional; summary of the method: as §1
[4] = tested on: Panel renal (Carcinoma cell lines); assay: Anticancer activity against human Panel renal (Carcinoma cell lines) assessed as cell growth inhibition incubated for 48 hrs by Sulphorhodamine B assay; assay type: functional; summary of the method: as §1
[5] = tested on: Panel prostate (Carcinoma cell lines); assay: Anticancer activity against human Panel prostate (Carcinoma cell lines) assessed as cell growth inhibition incubated for 48 hrs by Sulphorhodamine B assay; assay type: functional; summary of the method: as §1
[6] = tested on: Panel leukemia (Carcinoma cell lines); assay: Anticancer activity against human Panel leukemia (Carcinoma cell lines) assessed as total growth inhibition incubated for 48 hrs by Sulphorhodamine B assay; assay type: functional
[7] = Anticancer activity against human Non-small cell lung cancer cell line assessed as total growth inhibition incubated for 48 hrs by Sulphorhodamine B assay; assay type: functional; summary of the method: as §1
[8] = tested on: Panel colon (Carcinoma cell lines); assay: Anticancer activity against human Panel colon (Carcinoma cell lines) assessed as total growth inhibition incubated for 48 hrs by Sulphorhodamine B assay; assay type: functional; summary of the method: as §1
[9] = tested on: Panel CNS (Carcinoma cell lines); assay: Anticancer activity against human Panel CNS (Carcinoma cell lines) assessed as total growth inhibition incubated for 48 hrs by Sulphorhodamine B assay; assay type: functional; summary of the method: as §1
[10] = tested on: Panel ovarian (Carcinoma cell lines); assay: Anticancer activity against human Panel ovarian (Carcinoma cell lines) assessed as total growth inhibition incubated for 48 hrs by Sulphorhodamine B assay; assay type: functional
[11] = tested on: Panel leukemia (Carcinoma cell lines); assay: Anticancer activity against human Panel leukemia (Carcinoma cell lines) assessed as lethality incubated for 48 hrs by Sulphorhodamine B assay; assay type: functional
[12] = Anticancer activity against human Non-small cell lung cancer cell line assessed as lethality incubated for 48 hrs by Sulphorhodamine B assay; assay type: functional
[13] = tested on: Panel colon (Carcinoma cell lines); assay: Anticancer activity against human Panel colon (Carcinoma cell lines) assessed as lethality incubated for 48 hrs by Sulphorhodamine B assay; assay type: functional
[14] = tested on: Panel prostate (Carcinoma cell lines); assay: Anticancer activity against human Panel prostate (Carcinoma cell lines) assessed as lethality incubated for 48 hrs by Sulphorhodamine B assay; assay type: functional
[15] = tested on: Panel breast (Carcinoma cell lines); assay: Anticancer activity against human Panel breast (Carcinoma cell lines) assessed as lethality incubated for 48 hrs by Sulphorhodamine B assay; assay type: functional; conditions: read-out: LC50 (the source's name)
[16] = biological target: DNA topoisomerase 2-alpha (Homo sapiens) (UniProt P11388); assay: Inhibition of human DNA topoisomerase II-alpha mediated supercoiled pHOT1 plasmid DNA relaxation at 50 uM incubated for 30 mins by ethidium bromide staining based agarose gel electrophoresis analysis
Sequence of DNA topoisomerase 2-alpha (Homo sapiens) (P11388 whole entry): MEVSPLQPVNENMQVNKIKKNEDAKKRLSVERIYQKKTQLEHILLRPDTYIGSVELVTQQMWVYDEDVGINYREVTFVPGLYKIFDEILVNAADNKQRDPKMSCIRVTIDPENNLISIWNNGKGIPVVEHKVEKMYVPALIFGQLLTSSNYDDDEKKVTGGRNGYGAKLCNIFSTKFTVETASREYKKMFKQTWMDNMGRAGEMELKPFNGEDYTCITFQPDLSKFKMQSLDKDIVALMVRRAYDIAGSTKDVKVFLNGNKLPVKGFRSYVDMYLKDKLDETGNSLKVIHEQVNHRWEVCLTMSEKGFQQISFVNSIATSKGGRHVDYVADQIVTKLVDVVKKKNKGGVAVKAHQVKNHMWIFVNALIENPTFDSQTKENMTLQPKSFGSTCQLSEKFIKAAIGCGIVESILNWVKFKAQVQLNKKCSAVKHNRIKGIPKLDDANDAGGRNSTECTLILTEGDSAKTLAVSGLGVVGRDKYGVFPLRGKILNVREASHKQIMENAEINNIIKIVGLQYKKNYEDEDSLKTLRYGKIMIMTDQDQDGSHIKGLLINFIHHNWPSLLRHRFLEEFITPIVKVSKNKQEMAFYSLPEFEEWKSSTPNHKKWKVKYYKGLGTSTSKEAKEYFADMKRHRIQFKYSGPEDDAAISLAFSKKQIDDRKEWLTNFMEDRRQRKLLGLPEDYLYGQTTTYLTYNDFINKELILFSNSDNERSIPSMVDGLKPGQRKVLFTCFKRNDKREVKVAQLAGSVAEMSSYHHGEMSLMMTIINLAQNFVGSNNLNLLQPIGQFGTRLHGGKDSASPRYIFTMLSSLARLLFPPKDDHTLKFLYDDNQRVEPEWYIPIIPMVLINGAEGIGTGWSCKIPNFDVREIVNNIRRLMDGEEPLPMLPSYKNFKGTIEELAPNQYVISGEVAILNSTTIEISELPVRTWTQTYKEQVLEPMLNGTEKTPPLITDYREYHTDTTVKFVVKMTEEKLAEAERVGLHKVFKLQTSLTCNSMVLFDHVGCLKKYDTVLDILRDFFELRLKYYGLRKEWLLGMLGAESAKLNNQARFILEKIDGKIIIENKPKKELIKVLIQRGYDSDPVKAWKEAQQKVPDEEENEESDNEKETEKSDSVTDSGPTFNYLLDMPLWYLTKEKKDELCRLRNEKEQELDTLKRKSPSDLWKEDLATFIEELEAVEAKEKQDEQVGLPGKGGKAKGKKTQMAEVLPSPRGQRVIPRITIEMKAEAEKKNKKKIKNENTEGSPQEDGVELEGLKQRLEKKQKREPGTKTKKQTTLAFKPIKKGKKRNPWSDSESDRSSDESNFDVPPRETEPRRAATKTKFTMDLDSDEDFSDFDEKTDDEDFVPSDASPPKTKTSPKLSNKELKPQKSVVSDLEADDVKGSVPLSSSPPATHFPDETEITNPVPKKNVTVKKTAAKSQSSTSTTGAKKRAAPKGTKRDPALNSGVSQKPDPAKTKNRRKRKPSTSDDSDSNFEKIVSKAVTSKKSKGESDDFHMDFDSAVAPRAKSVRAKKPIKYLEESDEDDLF
Summary of the method: (§2)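 Reaction buffer: 50 mM Tris-Cl pH 8.0, 120 mM KCl, 10 mM MgCl2, 0.5 mM ATP, 0.5 mM DTT. Each reaction held 500 ng supercoiled pHOT1 and 1 U human Topo IIα, with compound at 10–100 μM, for 30 min at 37 °C. Reactions were stopped with glycerol/EDTA/bromophenol blue, run on 1% agarose in TBE, and stained with ethidium bromide. Etoposide 25 μM was the positive control.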

[17] = biological target: DNA topoisomerase 2-alpha (Homo sapiens) (UniProt P11388); assay: Inhibition of human DNA topoisomerase II-alpha mediated supercoiled pHOT1 plasmid DNA relaxation at 75 uM incubated for 30 mins by ethidium bromide staining based agarose gel electrophoresis analysis; summary of the method: as §2
[18] = biological target: DNA topoisomerase 2-alpha (Homo sapiens) (UniProt P11388); assay: Inhibition of human DNA topoisomerase II-alpha mediated supercoiled pHOT1 plasmid DNA relaxation at 100 uM incubated for 30 mins by ethidium bromide staining based agarose gel electrophoresis analysis; summary of the method: as §2
[19] = biological target: T1, DNA topoisomerase 1 (Homo sapiens) (UniProt P11387); assay: Inhibition of human DNA topoisomerase I mediated supercoiled pHOT1 plasmid DNA relaxation upto 100 uM incubated for 30 mins by ethidium bromide staining based agarose gel electrophoresis analysis
T1 sequence (whole entry): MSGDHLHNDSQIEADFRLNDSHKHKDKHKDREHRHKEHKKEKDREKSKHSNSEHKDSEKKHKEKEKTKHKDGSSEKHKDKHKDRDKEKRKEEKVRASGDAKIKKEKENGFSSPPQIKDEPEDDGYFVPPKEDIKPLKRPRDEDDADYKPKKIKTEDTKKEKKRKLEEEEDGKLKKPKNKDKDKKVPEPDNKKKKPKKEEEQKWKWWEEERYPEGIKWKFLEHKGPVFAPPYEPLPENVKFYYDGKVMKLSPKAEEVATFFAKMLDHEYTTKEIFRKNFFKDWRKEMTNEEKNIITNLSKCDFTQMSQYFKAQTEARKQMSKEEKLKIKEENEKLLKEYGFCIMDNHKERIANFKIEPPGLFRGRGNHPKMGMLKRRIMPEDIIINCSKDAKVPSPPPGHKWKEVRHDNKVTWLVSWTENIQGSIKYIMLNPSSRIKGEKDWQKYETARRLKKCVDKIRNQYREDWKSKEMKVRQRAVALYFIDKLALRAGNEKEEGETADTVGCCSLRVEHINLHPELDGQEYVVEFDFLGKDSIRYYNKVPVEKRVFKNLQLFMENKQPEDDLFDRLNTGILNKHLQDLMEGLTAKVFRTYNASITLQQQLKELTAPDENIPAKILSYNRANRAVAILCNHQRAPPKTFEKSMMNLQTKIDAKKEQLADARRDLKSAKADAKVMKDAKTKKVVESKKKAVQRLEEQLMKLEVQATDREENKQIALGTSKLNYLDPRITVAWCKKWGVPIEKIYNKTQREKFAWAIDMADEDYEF

[20] = tested on: Calf thymus DNA; assay: Binding affinity to calf thymus DNA assessed as maximum absorption wavelength shift at pH 7.4 at 10 uM by UV-vis absorption spectroscopy; assay type: nucleic-acid assay; conditions: Bos taurus
Summary of the method: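 Absorption titration at 300 K in a 1 cm cell, background subtracted. Compound was fixed (10 μM per legend; 20 μM in methods) with ct-DNA added up to 15–20 μM in 10 mM phosphate buffer, pH 7.4 (A260/A280 1.82). A buffer-addition control was run. K was taken from the 1/(Af−Aobs) vs 1/[DNA] fit.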

[21] = tested on: Calf thymus DNA; assay: Binding affinity to calf thymus DNA assessed as decrease in maximum emission wavelength at pH 7.4 at 10 uM by fluorescence spectroscopy; assay type: nucleic-acid assay; conditions: Bos taurus
Summary of the method: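 Compound was held constant (10 μM per legend; 20 μM in methods) and titrated with ct-DNA (0–20 μM) in 10 mM phosphate buffer, pH 7.4. Emission spectra were excited at 300 nm, with a buffer-only control. Binding constant came from a Benesi–Hildebrand plot.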

[22] = biological target: Albumin (Bos taurus, UniProt P02769); assay: Binding affinity to bovine serum albumin assessed as decrease in fluorescence intensity at pH 7.4 at 0 to 30 uM by fluorescence quenching method; conditions: cattle
Sequence of Albumin (P02769 whole entry): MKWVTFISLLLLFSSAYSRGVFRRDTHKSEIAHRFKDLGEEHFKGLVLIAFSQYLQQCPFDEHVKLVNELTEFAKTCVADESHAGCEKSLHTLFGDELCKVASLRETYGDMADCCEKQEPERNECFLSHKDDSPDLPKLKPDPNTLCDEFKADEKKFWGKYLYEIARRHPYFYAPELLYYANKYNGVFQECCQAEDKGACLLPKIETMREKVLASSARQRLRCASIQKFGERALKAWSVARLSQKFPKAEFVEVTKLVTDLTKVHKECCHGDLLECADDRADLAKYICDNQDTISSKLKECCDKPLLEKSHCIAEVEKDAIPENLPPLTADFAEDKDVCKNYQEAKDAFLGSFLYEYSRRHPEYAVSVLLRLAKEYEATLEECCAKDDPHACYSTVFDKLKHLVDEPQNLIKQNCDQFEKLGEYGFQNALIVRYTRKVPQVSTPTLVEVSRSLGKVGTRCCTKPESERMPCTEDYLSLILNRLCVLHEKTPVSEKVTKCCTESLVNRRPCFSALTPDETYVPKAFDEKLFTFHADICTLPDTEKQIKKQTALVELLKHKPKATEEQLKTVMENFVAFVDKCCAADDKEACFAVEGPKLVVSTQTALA

Compound `OCCN1CCN(c2nc(Nc3ccc(-c4nc5ccccc5[nH]4)cc3)c3cn[nH]c3n2)CC1` has a GI50 [1] of 0.44 µM, a GI50 [2] of 1.81 µM and a GI50 [3] of 1.84 µM. It also gave a GI50 [4] of 1.76 µM, a GI50 [5] of 1.49 µM and a TGI [6] of 1.22 µM. For the same compound, the TGI [7] was 3.23 µM, the TGI [8] was 2.12 µM and the TGI [9] was 3.26 µM. The TGI [10] was 3.59 µM, the LC50 [11] was > 100 µM and the LC50 (lethal concentration, 50% cell kill) [12] was 6.26 µM. For the same compound, the LC50 (lethal concentration, 50% cell kill) [13] was 5.71 µM, the LC50 [14] was 5.97 µM and the CC50 [15] was 7.02 µM. For the same compound, the inhibition [16] was “Active”, the inhibition [17] was “Active” and the inhibition [18] was “Active”. For the same compound, the inhibition [19] was “inactive”, the Activity [20] was 259 nm and the Activity [21] was “Active”. For the same compound, the Activity [22] was “Active”.

`Fc1ccc(Nc2nc(Nc3ccc(-c4nc5ccccc5[nH]4)cc3)c3cn[nH]c3n2)cc1` showed a GI50 [1] of 2.62 µM, a GI50 [2] of 2.8 µM and a GI50 [3] of 2.49 µM. It also gave a GI50 [4] of 1.84 µM, a GI50 [5] of 1.95 µM and a TGI [6] of 6.33 µM. For the same compound, the TGI [7] was 5.37 µM, the TGI [8] was 3.83 µM and the TGI [9] was 5.08 µM. For the same compound, the TGI [10] was 6.77 µM, the LC50 [11] was > 100 µM and the LC50 (lethal concentration, 50% cell kill) [12] was 32.5 µM. For the same compound, the LC50 (lethal concentration, 50% cell kill) [13] was 6.8 µM, the LC50 [14] was 9.22 µM and the CC50 [15] was 19 µM. The inhibition [16] was “Active”, the inhibition [17] was “Active” and the inhibition [18] was “Active”. For the same compound, the inhibition [19] was “inactive”, the Activity [20] was 257 nm and the Activity [21] was “Active”. For the same compound, the Activity [22] was “Active”.
